Screens: PubChem BioAssay, several laboratories
NTR1 ag = agonists of human neurotensin receptor NTR1; P30989; NTR1-U2OS beta-arrestin-GFP spot imaging, agonist mode; activation, % at 20 µM; hit rate 0.17% among 330,000;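 active = activation at or above 40% of the spot to cytoplasm intensity ratio, with at least 20 cells analyzed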;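 note: 0% = DMSO without peptide and 100% = 100 nM NTR1 peptide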
Target sequence (P30989 whole entry, looked up): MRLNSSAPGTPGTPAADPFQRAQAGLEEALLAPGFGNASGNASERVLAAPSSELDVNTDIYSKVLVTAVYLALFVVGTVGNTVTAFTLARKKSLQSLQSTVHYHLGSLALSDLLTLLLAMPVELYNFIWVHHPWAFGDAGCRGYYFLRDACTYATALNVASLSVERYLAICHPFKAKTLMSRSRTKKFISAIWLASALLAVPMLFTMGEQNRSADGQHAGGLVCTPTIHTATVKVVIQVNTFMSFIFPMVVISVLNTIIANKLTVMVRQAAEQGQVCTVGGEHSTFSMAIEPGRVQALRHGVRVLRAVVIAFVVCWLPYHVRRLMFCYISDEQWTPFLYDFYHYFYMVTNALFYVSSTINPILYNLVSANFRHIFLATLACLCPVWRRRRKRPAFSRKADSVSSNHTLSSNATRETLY
MC4R antag cAMP = human MC4R antagonism in cAMP assay. MC4R-expressing cells, MTII-stimulated cAMP, LANCE TR-FRET. inhibition, % at 6.5 µM. hit rate 0.48% among 360,000;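 active = inhibition above its plate's cutoff, the mean of tested wells on that plate plus 3 SD, cut at about 29% in these data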;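 note: 0% = Melanotan II alone and 100% = Melanotan II plus saturating MCL0020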
Target sequence (P32245 whole entry, looked up): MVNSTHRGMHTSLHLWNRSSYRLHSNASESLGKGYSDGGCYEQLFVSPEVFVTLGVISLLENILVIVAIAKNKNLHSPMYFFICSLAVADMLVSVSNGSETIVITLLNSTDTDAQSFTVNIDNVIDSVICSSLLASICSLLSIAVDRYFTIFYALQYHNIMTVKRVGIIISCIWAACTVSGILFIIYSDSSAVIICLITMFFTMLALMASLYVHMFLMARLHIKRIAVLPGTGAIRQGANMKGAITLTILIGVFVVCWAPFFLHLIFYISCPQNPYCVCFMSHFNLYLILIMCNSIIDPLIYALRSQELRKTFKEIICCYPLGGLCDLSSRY
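Test system: U2OS cells stably expressing human melanocortin 4 receptor (MC4R); also added: Melanotan II challenge; compound: 6.5 µM single dose; timing: 30-min compound preincubation, 1-h Melanotan II challenge, 1-h detection, room temperature; signal: Eu-cAMP/anti-cAMP TR-FRET, emission 671 nm; repeats: one well per compound, no replicates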
MC4R ag barr = human MC4R agonism via beta-arrestin | P32245 | hit rate 0.98% among 360,000 | U2OS MC4R beta-arrestin complementation, luminescence; percent of melanotan II response, DMSO zero | activation, % at 8.9 µM;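 active = activation above a per-plate cutoff, the mean activation of sample wells on that plate plus 3 SD, cut at about 8% in these data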
NR1D1 modulator = Rev-erb alpha (human) modulation; P20393; AID 1259318; activity, % at 10 µM; Rev-erbα–FITC-DNA binding, fluorescence polarization, 90 min; hit rate 0.79% among 370,000;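 active = activity above about 14%, limit read from the data; passing the limit was not always enough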;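 note: 0% = DMSO wells with 35 nM protein and 100% = DMSO wells with 750 nM protein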
PG9 Ab binder = small molecules binding HIV-1 gp120 antibody PG9; AID 624416; TR-FRET gp120-PG9 antibody binding; inhibition, % at 6.7 µM; hit rate 0.43% among 360,000; in the data active = inhibition above about 8.5%
cAMP nonselect = U2OS forskolin cAMP inhibition counter-screen; parental U2OS, LANCE TR-FRET; shares compounds with MC4R antag cAMP; hit rate 26% among 1,600; inhibition, % at 6.5 µM;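 active = mean inhibition over triplicates above the low-control well mean plus 3 SD, set per campaign, cut at about 13% in these data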;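 note: signal is single emission at 671 nm which falls as cellular cAMP rises; 0% = forskolin-stimulated wells and 100% = buffer without forskolin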
MC4R cAMP antag = human MC4R cAMP antagonism confirmation; MC4R-expressing cells, MTII-stimulated cAMP, TR-FRET; shares compounds with MC4R antag cAMP; AID 602195; inhibition, % at 6.5 µM; hit rate 27% among 1,600; in the data active = inhibition above about 29%;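 note: 0% = agonist stimulated wells alone and 100% = agonist stimulated wells plus saturating reference antagonist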
* hit, by the source's call; . = not tested or not shown. An excerpt weighted towards active compounds, which were near 2.5% of everything screened.

SMILES | NTR1 ag | MC4R antag cAMP | MC4R ag barr | NR1D1 modulator | PG9 Ab binder | cAMP nonselect | MC4R cAMP antag
CCCC[C@@H]1C(=O)N2N=Cc3cc4ccccc4cc3[C@H]2N2N=Cc3cc4ccccc4cc3[C@@H]12 | . | . | . | 14.4 | . | . | .
COc1ccc(-c2c3c(nc4sc5c(Cl)nc(C)nc5c24)CCC3)cc1 | 23.0 | 40.7* | 1.4 | . | . | 40.5* | 63.7*
O=C(NCCc1csc(-c2ccccc2)n1)c1c(F)cccc1Cl | 0.4 | 30.8* | -2.2 | -3.8 | -3.5 | -2.0 | -0.3
Cc1ccc(-n2c(SCC(=O)Nc3ccccc3-c3ccccc3)nnc2-c2cccnc2)cc1 | . | . | . | -1.1 | . | . | .
COc1ccc(OC)c2[nH]c(=O)c(CCNS(=O)(=O)c3ccc(F)cc3)cc12 | 1.7 | 32.7* | 2.8 | 0.1 | 0.1 | 0.7 | -1.9
CCOC(=O)c1ccc2ncc(C(=O)OCC)c(Nc3ccc(N4CCOCC4)cc3)c2c1 | 22.6 | 47.6* | 1.0 | -3.0 | -1.3 | 2.7 | 48.1*
O=C(CN1CCCCC1)NC(=O)NC1CCCC1 | -0.3 | -1.8 | -1.8 | 10.2 | -2.6 | . | .
C=CCN(C(=O)CNS(=O)(=O)c1ccccc1)C(C(=O)NCCOC)c1cccnc1 (stereo unspecified) | -0.8 | 29.3* | 0.5 | -0.9 | -0.5 | -0.7 | -5.6
CC1=NN2C(=N)/C(=C\c3cc(C)n(-c4ccccc4)c3C)C(=O)N=C2S1 | 0.0 | 1.4 | -3.5 | -4.5 | -3.1 | . | .
O=C1NC(=O)/C(=C\c2ccccc2OCc2ccccc2)S1 | 3.0 | 39.4* | -0.8 | -0.9 | -0.4 | -0.1 | 5.4
CCOc1ccc(/C=N/NC(=S)NC2CC3CC2C2C=CCC32)cc1 (stereo unspecified) | 7.1 | -0.5 | 0.9 | 3.2 | -0.3 | . | .
CCCCn1c(N)c(N(CCC(C)C)C(=O)CCCc2nc3ccccc3s2)c(=O)[nH]c1=O | 0.2 | 29.9* | -1.9 | -5.6 | 0.8 | 4.5 | 15.4
CSc1ncccc1C(=O)OCc1cccc([N+](=O)[O-])c1 | 0.3 | 14.1 | 1.3 | -3.8 | 0.9 | . | .
Cc1nc2ccc(NC(=O)c3ccc(Cl)c([N+](=O)[O-])c3)cc2s1 | 5.2 | 29.8* | -0.5 | -2.4 | -1.1 | 10.4 | 19.8
COC(=O)c1ccccc1NC(=O)CNC(=O)c1ccc(OC)c(OC)c1 | -1.9 | 31.0* | 0.8 | -0.8 | 1.0 | 5.9 | 2.0
CCOC(=O)[C@]12CCCC=C1N(Cc1ccc(OC)cc1)C(=O)[C@@H]2CC(=O)N1CCN(C(=O)c2ccco2)CC1 | . | . | . | 2.0 | . | . | .
COC(=O)c1sc(N2C(=O)C(O)=C(C(=O)c3ccc(C)o3)C2c2ccc(OC)c(OC)c2)nc1C (stereo unspecified) | -0.6 | 187.9* | -2.8 | 2.0 | -0.2 | -0.1 | -16.4
CN(C)c1ccc(S(=O)(=O)NCC(=O)OCC(=O)Nc2cc(Cl)cc(Cl)c2)cc1[N+](=O)[O-] | -1.9 | 30.6* | 4.2 | 4.2 | -0.2 | 18.8* | 30.4*
CCOC(=O)[C@@]12CCC3=C1N(CCC3)C(=O)[C@H](CC(=O)NCCCCc1ccccc1)C2 | . | . | . | 2.3 | . | . | .
CCC(C)Sc1cc(-c2nc3ccc(C)cn3c2NCc2ccccc2)ccc1OC (stereo unspecified) | . | 47.3* | -3.0 | -0.5 | 1.4 | 27.3* | 77.5*
Cc1cc(NS(=O)(=O)c2ccc(NC(=O)Cc3ccc(Cl)c(F)c3)cc2)no1 | . | . | . | -1.4 | . | . | .
Cc1ccccc1N1C(=O)c2cccc([N+](=O)[O-])c2C1=O | . | 32.0* | -1.1 | 6.9 | -0.1 | 14.4* | 11.6
CCN(CC)S(=O)(=O)c1ccc(OC)c(NC(=O)COc2ccc3c(C)cc(=O)oc3c2)c1 | -0.4 | 113.6* | -1.2 | 8.0 | 2.0 | 95.8* | 168.1*
COc1ccc(CNC(=O)CCN2C(=O)c3ccncc3C2=O)cc1OC | 1.1 | 33.5* | 1.3 | -3.5 | -1.2 | -1.2 | -14.0
O=C(NC1=N[C@@]2(C=C3CCCCC3n3c(=O)n(-c4ccccc4)c(=O)n32)[C@H](Cc2ccccc2)N1Cc1ccccc1)c1ccccc1 (stereo partly specified) | . | . | . | -4.2 | . | . | .
SMILES | NTR1 ag | MC4R antag cAMP | MC4R ag barr | NR1D1 modulator | PG9 Ab binder | cAMP nonselect | MC4R cAMP antag
CCCCNS(=O)(=O)CC1NCc2ccc(C)cc21 (stereo unspecified) | . | . | . | -4.0 | . | . | .
CCN(C(=O)[C@@H](C1CC1)[C@@H](O)c1ccc(C(C)=O)cc1)c1ccccc1 | . | . | . | -0.8 | . | . | .
Cc1nnc(N2C(=O)C(O)=C(C(=O)c3ccco3)C2c2ccc(F)cc2)s1 (stereo unspecified) | -2.2 | 4.9 | 1.3 | 0.4 | -0.5 | . | .
CCc1ccccc1N(CC(=O)NCc1ccco1)C(=O)CCC(=O)Nc1ccccn1 | -1.6 | 30.9* | 4.1 | 0.2 | -1.1 | -1.7 | -12.2
COc1ccc(CNC(=O)CSc2nnc(NC(=O)C3CC3)s2)cc1 | 2.6 | 29.2* | -1.2 | 4.3 | -1.5 | -0.2 | -5.5
CCOC(=O)C1=C(C(=O)OCC)C2N(Cc3ccc(Br)cc3)c3ccccc3[C@@]23C[C@@H](C(=O)OC)N(S(=O)(=O)c2cccs2)C3=N1 (stereo partly specified) | . | . | . | -3.0 | 1.6 | . | .
COc1cc(-c2nnc(Sc3ccc(C(F)(F)F)cc3[N+](=O)[O-])o2)cc(OC)c1OC | 8.7 | 28.6* | -0.4 | -7.6 | 0.4 | 1.8 | 5.2
O=C(NCC1CCCO1)c1c(O)c2ccccc2[nH]c1=O (stereo unspecified) | -0.7 | 1.2 | -1.1 | 11.8 | -2.3 | . | .
Cc1ccc(NC(=O)Cc2cccc(OC(F)F)c2)c(S(=O)(=O)N2CCOCC2)c1 | . | . | . | -7.5 | . | . | .
S=c1[nH]c2ccccc2n2c(=S)[nH]nc12 | 1.7 | 31.1* | -3.0 | 3.2 | -97.6 | 46.0* | 73.6*
CS(=O)(=O)N1CCN(c2ccccc2NC(=S)NC(=O)c2cccs2)CC1 | 8.3 | 29.5* | -0.5 | -0.6 | -0.8 | 0.5 | 5.8
CCC(Sc1nc2ccsc2c(=O)n1Cc1ccc(C(=O)O)cc1)C(=O)Nc1cc(Cl)ccc1C (stereo unspecified) | . | 36.7* | -1.7 | -1.6 | -1.1 | 0.7 | 2.5
O=C(CN(Cc1ccc(Cl)cc1)C(=O)CNS(=O)(=O)c1ccccc1)NCC1CCCO1 (stereo unspecified) | -0.6 | 31.0* | 2.1 | -1.8 | -1.4 | 0.4 | 6.3
COc1cc(S(=O)(=O)n2ccc(C)n2)ccc1Cl | 0.7 | 28.7* | 0.0 | 2.1 | -2.4 | 0.9 | -6.7
O=C(c1sccc1Cl)N1CCC(n2nnc3ncccc32)CC1 | . | . | . | 3.2 | . | . | .
COc1ccc(C2C(C(=O)N3CCOCC3)CC(=O)N2c2ccc(OC)cc2)cc1 (stereo unspecified) | . | . | . | -1.5 | . | . | .
NCCC(=O)Nc1ccc(Cl)cc1C(=O)c1ccc[nH]1 | . | . | . | -0.1 | . | . | .
O=C(O)CNS(=O)(=O)c1ccc(C2CCCCC2)cc1 | -1.9 | 32.3* | 1.5 | -2.5 | 2.3 | 1.8 | 0.9
O=C(c1ccco1)N1C(=O)c2cccc3cccc1c23 | -1.4 | 6.3 | 0.1 | -3.2 | 0.3 | . | .
COc1ccc(-c2cc(-c3nc4ccccn4c3NCc3ccccc3)ccc2OC)cc1 | 19.1 | 37.5* | 3.3 | 2.3 | -2.8 | 8.5 | 34.2*
CC(C)c1ccc(-n2cccc2/C=C2/C(=N)N3C=CSC3=NC2=O)cc1 | 26.8 | 9.0 | -0.4 | 8.7 | 0.8 | . | .
